Test results as given in paper PMC12480952 (Nature Communications, 2025).

Test system: FLAG-tagged, full-length WT BCL-2
Assay: Streptavidin pull-down from HEK 293T lysate, FLAG-BCL-2 WT, anti-FLAG western
Assay type: binding, human
Settings: biotinylated BAD SAHB 4.2 1 μM, 300 μg lysate, overnight 4 °C
Summary of the method: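 HEK 293T cells (DMEM, 10% FBS, penicillin/streptomycin, 2 mM glutamine; mycoplasma-free) were transfected at 70% confluence with 3 μg of plasmid encoding N-FLAG full-length BCL-2 (aa 1–239) and lysed after 24 h in CHAPS buffer. Lysate (300 μg) took 1 μM biotinylated test peptide ± competitor (0.1, 1.0, 10 μM), overnight, 4 °C. Streptavidin agarose capture followed (2 h, room temperature), then PBS and 1% NP-40 washes, LDS elution and anti-FLAG western; three independent repeats.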

SMILES: CC1(C)CCC(CN2CCN(c3ccc(C(=O)NS(=O)(=O)c4ccc(NCC5CCOCC5)c([N+](=O)[O-])c4)c(Oc4cnc5[nH]ccc5c4)c3)CC2)=C(c2ccc(Cl)cc2)C1 [venetoclax]
- displacement of biotin-BAD SAHB 4.2 from FLAG-BCL-2 WT (venetoclax 1 μM): near complete dissociation
- displacement of biotin-BAD SAHB 4.2 from FLAG-BCL-2 WT (venetoclax 10 μM): complete dissociation
